Source: ChEMBL document CHEMBL1817558, “Design, synthesis and antimicrobial activity of chiral 2-(substituted-hydroxyl)-3-(benzo[d]oxazol-5-yl)propanoic acid derivatives” (2011)
Converted amounts (≈) assume the structure as drawn.

Tests used:
Type in all cases: functional
[1] = system: Escherichia coli; assay: Antibacterial activity against Escherichia coli ATCC 11303 after 24 hrs by NCCLS M7-A6 broth dilution method; settings: ATCC 11303, 24 h
In short: (§1)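 Broth microdilution MIC per NCCLS. The 4 mg/mL DMSO stock was diluted in Mueller-Hinton broth with inoculum at 10^5 CFU/mL. Twofold serial dilutions gave final concentrations of 200 to 0.39 µg/mL. Incubation was 24 h at 37 °C, and cultures were streaked on plates to check clarity. MIC was the lowest concentration giving a clear well. Controls were medium-only and DMSO-only inoculated broth.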

[2] = system: Staphylococcus aureus; assay: Antibacterial activity against Staphylococcus aureus ATCC 10832 after 24 hrs by NCCLS M7-A6 broth dilution method; settings: ATCC 10832, 24 h
In short: (§2)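 96-well microtitre broth dilution in Mueller-Hinton broth, inoculum 10^5 CFU/mL. Compounds dissolved in DMSO at 4 mg/mL, then twofold serial dilution giving final 200 down to 0.39 µg/mL. Incubated 24 h at 37 °C. Cultures streaked on plates to check clarity; MIC taken as lowest concentration leaving the well clear. DMSO-only solvent control run at matching dilutions.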

[3] = system: Staphylococcus aureus; assay: Antibacterial activity against methicillin-resistant Staphylococcus aureus ATCC 700699 after 24 hrs by NCCLS M7-A6 broth dilution method; settings: ATCC 700699, 24 h; in short: as §2
[4] = system: Bacillus subtilis; assay: Antibacterial activity against Bacillus subtilis ATCC 33712 after 24 hrs by NCCLS M7-A6 broth dilution method; settings: ATCC 33712, 24 h; in short: as §1
[5] = system: Candida albicans; assay: microbe, parasite or virus in culture; settings: ATCC 10231, 24 h

Compound	MIC [1]	MIC [2]	MIC [3]	MIC [4]	MIC [5]
COc1ccc(O[C@@H](Cc2ccc3oc(CCCc4nc(-c5ccccc5)oc4C)nc3c2)C(=O)O)cc1	100 µg/mL (≈ 195 µM)	25 µg/mL (≈ 48.8 µM)	25 µg/mL (≈ 48.8 µM)	50 µg/mL (≈ 97.5 µM)	> 200 µg/mL
Cc1oc(-c2ccccc2)nc1CCCc1nc2cc(C[C@H](Oc3ccc(C(C)(C)C)cc3)C(=O)O)ccc2o1	3.12 µg/mL (≈ 5.79 µM)	1.56 µg/mL (≈ 2.9 µM)	1.56 µg/mL (≈ 2.9 µM)	3.12 µg/mL (≈ 5.79 µM)	> 200 µg/mL
Cc1oc(-c2ccccc2)nc1CCCc1nc2cc(C[C@H](Oc3ccc(-c4ccccc4)cc3)C(=O)O)ccc2o1	3.12 µg/mL (≈ 5.59 µM)	1.56 µg/mL (≈ 2.79 µM)	1.56 µg/mL (≈ 2.79 µM)	3.12 µg/mL (≈ 5.59 µM)	> 200 µg/mL
Cc1oc(-c2ccccc2)nc1CCCc1nc2cc(C[C@H](Oc3ccc(OCc4ccccc4)cc3)C(=O)O)ccc2o1	6.25 µg/mL (≈ 10.6 µM)	1.56 µg/mL (≈ 2.65 µM)	1.56 µg/mL (≈ 2.65 µM)	1.56 µg/mL (≈ 2.65 µM)	> 200 µg/mL
CO[C@@H](Cc1ccc2oc(CCCc3nc(-c4ccccc4)oc3C)nc2c1)C(=O)O	> 200 µg/mL	200 µg/mL (≈ 476 µM)	100 µg/mL (≈ 238 µM)	200 µg/mL (≈ 476 µM)	> 200 µg/mL
Cc1oc(-c2ccccc2)nc1CCCc1nc2cc(C[C@H](OC(C)C)C(=O)O)ccc2o1	200 µg/mL (≈ 446 µM)	50 µg/mL (≈ 111 µM)	50 µg/mL (≈ 111 µM)	50 µg/mL (≈ 111 µM)	> 200 µg/mL
Cc1oc(-c2ccccc2)nc1CCCc1nc2cc(C[C@@H](Oc3ccc(C(F)(F)F)cc3)C(=O)O)ccc2o1	25 µg/mL (≈ 45.4 µM)	12.5 µg/mL (≈ 22.7 µM)	6.25 µg/mL (≈ 11.4 µM)	12.5 µg/mL (≈ 22.7 µM)	> 200 µg/mL
Cc1oc(-c2ccccc2)nc1CCCc1nc2cc(C[C@@H](Oc3ccc(C(C)(C)C)cc3)C(=O)O)ccc2o1	25 µg/mL (≈ 46.4 µM)	12.5 µg/mL (≈ 23.2 µM)	12.5 µg/mL (≈ 23.2 µM)	12.5 µg/mL (≈ 23.2 µM)	> 200 µg/mL
Cc1oc(-c2ccccc2)nc1CCCc1nc2cc(C[C@@H](Oc3ccc(-c4ccccc4)cc3)C(=O)O)ccc2o1	12.5 µg/mL (≈ 22.4 µM)	12.5 µg/mL (≈ 22.4 µM)	6.25 µg/mL (≈ 11.2 µM)	6.25 µg/mL (≈ 11.2 µM)	> 200 µg/mL
Cc1oc(-c2ccccc2)nc1CCCc1nc2cc(C[C@@H](Oc3ccc(OCc4ccccc4)cc3)C(=O)O)ccc2o1	25 µg/mL (≈ 42.5 µM)	25 µg/mL (≈ 42.5 µM)	25 µg/mL (≈ 42.5 µM)	12.5 µg/mL (≈ 21.2 µM)	> 200 µg/mL
COC(=O)[C@H](Cc1ccc2oc(CCCc3nc(-c4ccccc4)oc3C)nc2c1)Oc1ccc(-c2ccccc2)cc1	> 200 µg/mL	> 200 µg/mL	> 200 µg/mL	> 200 µg/mL	> 200 µg/mL
CO/N=C(\C(=O)N[C@@H]1C(=O)N2C(C(=O)O)=C(COC(C)=O)CS[C@H]12)c1csc(N)n1 [CEFOTAXIME]	200 µg/mL (≈ 439 µM)	3.12 µg/mL (≈ 6.85 µM)	3.12 µg/mL (≈ 6.85 µM)	0.78 µg/mL (≈ 1.71 µM)	–
CC(C)(O/N=C(\C(=O)N[C@@H]1C(=O)N2C(C(=O)[O-])=C(C[n+]3ccccc3)CS[C@H]12)c1csc(N)n1)C(=O)O [CEFTAZIDIME]	200 µg/mL (≈ 366 µM)	0.78 µg/mL (≈ 1.43 µM)	12.5 µg/mL (≈ 22.9 µM)	6.25 µg/mL (≈ 11.4 µM)	–
CC1=C(C(=O)O)N2C(=O)[C@@H](NC(=O)[C@H](N)C3=CCC=CC3)[C@H]2SC1 [CEPHRADINE]	25 µg/mL (≈ 71.5 µM)	25 µg/mL (≈ 71.5 µM)	50 µg/mL (≈ 143 µM)	50 µg/mL (≈ 143 µM)	–
CC(=O)N1CCN(c2ccc(OCC3COC(Cn4ccnc4)(c4ccc(Cl)cc4Cl)O3)cc2)CC1 (stereo not drawn) [KETOCONAZOLE]	–	–	–	–	< 0.39 µg/mL
Clc1ccc(COC(Cn2ccnc2)c2ccc(Cl)cc2Cl)c(Cl)c1.O=[N+]([O-])O (stereo not drawn) [MICONAZOLE NITRATE]	–	–	–	–	1.56 µg/mL
CC1(C)S[C@@H]2[C@H](NC(=O)Cc3ccccc3)C(=O)N2[C@H]1C(=O)[O-].[Na+] [PENICILLIN G SODIUM]	0.78 µg/mL	3.12 µg/mL	3.12 µg/mL	< 0.39 µg/mL	–
